Test [1] relates to Thromboxane A2 receptor (Cavia porcellus). Put plainly: Inhibition of specific binding of [3H]U-46619 to TXA2/PGH2 receptor in guinea pig platelet membrane.
Test [2] is filed under the species Homo sapiens. The experiment in a line: Concentration required to reduced U-46619-induced aggregation of human platelet by 50%.(values in parentheses are 95% confidence limits). The class given is functional. The method in brief: (§1)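 Healthy male volunteers, medication-free for at least 10 days, gave blood into 3.8% sodium citrate. PRP was adjusted to 400000 platelets/µL with PPP, preincubated at 37 °C for 2 min, then given drug or vehicle for 2 min. Aggregation was triggered with submaximal U-46619 (1–3 µM) and read photometrically (Born).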

For test [3], the species on record is Cavia porcellus. Put plainly: Compound was evaluated for inhibition of specific binding of [3H]U-46619 to guinea pig platelet membrane. Format: functional. The method in brief:
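Guinea pig blood was drawn by cardiac puncture into 0.315% citrate plus 1 mM aspirin (final). PRP platelets were washed in 25 mM Tris-HCl/5 mM MgCl2 pH 7.4, sonicated, and the 100000 g pellet used at 1 mg/mL protein. Membranes were incubated with 4 nM [3H]U-46619 and drug at 25 °C for 30 min, then filtered and counted. The IC50 is for specific binding, with 2–6 replicates per dose.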

Test [4] has as its system Rattus norvegicus. Put plainly: The compound was tested in vivo for the inhibition of U-46619-induced bronchoconstriction in rat, 1 hr after oral administration at a dose of 1.25 mg/Kg. Format: functional. The method in brief:
(§2)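 Male Sprague-Dawley rats received drug suspended in 5% gum arabic orally 1 h before U-46619 (30 µg/kg, iv). Bronchoconstriction was recorded by the Konzett-Rössler method and expressed as percent inhibition versus control, tested with Dunnett's test.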

The species named for test [5] is Oryctolagus cuniculus. Put plainly: Concentration required to reduced U-46619-induced contraction of the rabbit aorta by 50%.(values in parentheses are 95% confidence limits). Format: functional.
In test [6] the test system is Cavia porcellus. Put plainly: The compound was tested in vivo for the inhibition of U-46619-induced bronchoconstriction in guinea pig, 1 hr after oral administration at a dose of 1.25 mg/Kg. The class given is functional. The note with it: PIG1, po. The method in brief:
(§3)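 Guinea pigs received drug suspended in 5% gum arabic orally 1 h before U-46619 challenge. The result is percent inhibition of bronchoconstriction versus control, tested with Dunnett's test.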

The subject of test [7] is Rattus norvegicus. The experiment in a line: The compound was tested in vivo for the inhibition of U-46619-induced bronchoconstriction in rat, 1 hr after oral administration at a dose of 5 mg/Kg. The class given is functional. The method in brief: as §2
The subject of test [8] is Cavia porcellus. Put plainly: The compound was tested in vivo for the inhibition of U-46619-induced bronchoconstriction in guinea pig, 1 hr after oral administration at a dose of 5 mg/Kg. Format: functional. The following applies: PIG1, po. The method in brief: as §3
Test [9] concerns Cavia porcellus. Put plainly: The compound was tested in vivo for the inhibition of U-46619-induced bronchoconstriction in guinea pig, 1 hr after oral administration at a dose of 0.31 mg/Kg. Format: functional. The note with it: PIG1, po. The method in brief:
as §3

Test [10] is filed under the species Oryctolagus cuniculus. Put plainly: Concentration required to reduced U-46619-induced contraction of the rabbit aorta by 50%. The class given is functional.
For test [11], the species on record is Homo sapiens. The experiment in a line: Concentration required to reduced U-46619-induced aggregation of human platelet by 50%. Format: functional. The method in brief:
as §1

In test [12] the test system is Cavia porcellus. The experiment in a line: compound was tested in vivo for the inhibition of U-46619-induced bronchoconstriction in guinea pig, 1 hr after oral administration at a dose of 1.25 mg/Kg. Format: functional. The note with it: PIG1, po. The method in brief: as §3
Test [13] concerns Cavia porcellus. The experiment in a line: Compound was tested in vivo for the inhibition of U-46619-induced bronchoconstriction in guinea pig, 1 hr after oral administration at a dose of 5 mg/Kg. The class given is functional. The following applies: PIG1, po, read-out: Inhibition. The method in brief:
as §3

Test [14] relates to Rattus norvegicus. Put plainly: Compound was tested in vivo for the inhibition of U-46619-induced bronchoconstriction in rat, 1 hr after oral administration at a dose of 5 mg/Kg. Format: functional. The following applies: read-out: Inhibition. The method in brief: as §2
For test [15], the species on record is Oryctolagus cuniculus. The experiment in a line: Concentration required to reduced U-46619-induced contraction of the rabbit aorta by 50%. Format: functional.
The species named for test [16] is Homo sapiens. Put plainly: Concentration required to reduced U-46619-induced aggregation of human platelet by 50%. The class given is functional. The method in brief: as §1

Each structure is given as a SMILES string.

As for `Cc1c(C)c(CO)c(C)c(C(CCCCCC(=O)O)c2ccccc2)c1O` (stereo unspecified), the IC50 in [1] was 820 nM.

`Cc1c(C)c(Cl)c(C)c(C(CCCCCC(=O)O)c2ccc(F)cc2)c1O` (stereo unspecified) yielded an IC50 in test [1] of 840 nM.

On to `Cc1c(C)c2c(c(C(CCCCCC(=O)O)c3ccc(F)cc3)c1O)CCC2=O` (stereo unspecified), for which the half-maximal inhibitory concentration (IC50) amounted to 13 nM in test [1], 78 nM in test [2], 13 nM in test [3] and 27 nM in test [5]. The inhibition in vivo at 1.25 mg/kg in test [4] was under 50%; in [6], 59%. In addition, the inhibition in vivo at 5 mg/kg in test [7] was 78%; in test [8] it was under 95%. Moreover, in test [9], the inhibition in vivo at 0.31 mg/kg is -3%.

`Cc1c(C)c(CO)c(C)c(C(CCCCCC(=O)O)c2ccc(F)cc2)c1O` (stereo unspecified): the figures for the concentration for half-maximal inhibition (IC50) in test [1], in test [2] and in test [5] were 32 nM, 79 nM and 32 nM, respectively. For the same compound, in test [4], the inhibition in vivo at 1.25 mg/kg was under 40%. Further, the inhibition in vivo at 5 mg/kg in test [7] was under 65%. For the same compound, the inhibition in vivo at 0.31 mg/kg in test [9] was determined as 57%.

With `Cc1c(O)c(C(CCCCCC(=O)O)c2ccc(F)cc2)c(C)c2c1CC(=O)C2` (stereo unspecified), the 50% inhibitory concentration (IC50) in test [1] was found to be 79 nM. Moreover, the inhibition in vivo at 5 mg/kg in [8] is under 42%.

`Cc1c(C)c(Br)c(C)c(C(CCCCCC(=O)O)c2ccc(F)cc2)c1O` (stereo unspecified): the IC50 in test [1] stood at 200 nM.

On to `CCCCC(=O)c1c(C)c(C)c(O)c(C(CCCCCC(=O)O)c2ccc(F)cc2)c1C` (stereo unspecified), for which the IC50 in test [1] came out at 190 nM.

`Cc1cc(C)c(O)c(C(CCCCCC(=O)O)c2ccc(F)cc2)c1C` (stereo unspecified) registered an IC50 in [1] of 240 nM.

In the case of `Cc1c(C)c(C=O)c(C)c(C(CCCCCC(=O)O)c2ccccc2)c1O` (stereo unspecified), the values for the IC50 in [10] and in test [11] were 190 nM and 1400 nM, respectively. For the same compound, the inhibition in vivo at 5 mg/kg in [8] worked out at 30%.

Compound `Cc1c(C)c(C)c(C(CCCCCC(=O)O)c2ccc(F)cc2)c(O)c1C` (stereo unspecified) gave a half-maximal inhibitory concentration (IC50) in test [1] of 130 nM.

In test [1], `CC(=O)c1c(C)c(C)c(C(CCCCCC(=O)O)c2ccc(F)cc2)c(O)c1C` (stereo unspecified) yielded an IC50 of 250 nM.

Consider `CC(=O)c1c(C)c(C)c(O)c(C(CCCCCC(=O)O)c2ccc(F)cc2)c1C` (stereo unspecified), for which the IC50 in test [1] is 80 nM; in test [2] it was 69 nM; in test [3] it was 80 nM; in [5] it was 270 nM. Moreover, in test [6], the inhibition in vivo at 1.25 mg/kg came to 22%. The inhibition in vivo at 5 mg/kg in [7] stood at 42%; in test [8], 76%.

In turn, `Cc1c(C)c(C(=O)O)c(C)c(C(CCCCCC(=O)O)c2ccc(F)cc2)c1O` (stereo unspecified) gave a half-maximal inhibitory concentration (IC50) in [1] of 3200 nM.

In the case of `Cc1c(C)c2c(c(C(CCCCCC(=O)O)c3ccc(F)cc3)c1O)CCCC2=O` (stereo unspecified), the IC50 in test [1] came out at 76 nM.

In the case of `Cc1c(O)c(C(CCCCCC(=O)O)c2ccc(F)cc2)c(C)c2c1CCC2` (stereo unspecified), the figures for the IC50 in test [1], in [15] and in [16] were 49 nM, 230 nM and 310 nM, respectively. Further, in [12], the inhibition in vivo at 1.25 mg/kg stood at 37%. Also, the inhibition in vivo at 5 mg/kg in test [13] is 76%; in test [14], 48%.

`COCc1c(C)c(C)c(O)c(C(CCCCCC(=O)O)c2ccc(F)cc2)c1C` (stereo unspecified) registered an IC50 in test [1] of 340 nM.

For the compound `Cc1c(C)c(C=O)c(C)c(C(CCCCCC(=O)O)c2ccc(F)cc2)c1O` (stereo unspecified), the values for the IC50 in test [10], in [11] and in test [3] were 10 nM, 310 nM and 4.4 nM, respectively. Moreover, the inhibition in vivo at 1.25 mg/kg in test [4] was under 54%; in test [6], under 67%. Also, the inhibition in vivo at 5 mg/kg in [7] amounted to 68%; in test [8], 84%. Moreover, the inhibition in vivo at 0.31 mg/kg in test [9] was determined as 33%.

`Cc1cc(C)c(C(CCCCCC(=O)O)c2ccc(F)cc2)c(O)c1C` (stereo unspecified): the half-maximal inhibitory concentration (IC50) in test [1] was 450 nM.

Consider `O=C(O)Cc1ccc(CCNS(=O)(=O)c2ccc(Cl)cc2)cc1` [DALTROBAN], for which the IC50 in test [1] turned out to be 62 nM; in [10], 120 nM; in test [11], 640 nM. The inhibition in vivo at 1.25 mg/kg in test [6] was determined as 36%. The inhibition in vivo at 5 mg/kg in test [7] was under 73%; in test [8], under 84%.

On to `Cc1c(C)c(C(CCCCCC(=O)O)c2ccc(F)cc2)c(O)c(C)c1CO` (stereo unspecified), for which the IC50 in [1] stood at 650 nM.

In test [1], `Cc1c(C)c(CCO)c(C)c(C(CCCCCC(=O)O)c2ccc(F)cc2)c1O` (stereo unspecified) showed a concentration for half-maximal inhibition (IC50) of 250 nM.

`Cc1c(C)c2c(c(C(CCCCCC(=O)O)c3ccc(F)cc3)c1O)CCC2` (stereo unspecified) had a concentration for half-maximal inhibition (IC50) in test [1] of 160 nM.

For the origin of these results see ChEMBL document CHEMBL1126076, “Synthesis and thromboxane A2/prostaglandin H2 receptor antagonistic activity of phenol derivatives” (J Med Chem, 1992).
